According to PubChem BioAssay AID743238 (Broad Institute, 2013):
Hit rate of the full screen: of about 360,000 compounds, about 200 (0.056%) were called active. The list comes from a sample in which actives are over-represented; it also holds similar structures and randomly drawn compounds. Unmarked numbers belong to inactive results.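 The calls were made as follows: active = mean normalized replicate activation at least 10% and every replicate at or above 10%; inconclusive = only one of the two criteria met; inactive = mean below 10% and not all replicates reach 10%.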

Test: activators of inactive X chromosome reactivation, primary screen, imaging, XiGFP fibroblasts, GFP high-content imaging, set 2 (AID 743238);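 also: 0% = median of on-plate neutral control wells and 100% = ellipticine 6 µM median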
Conditions: XiGFP mouse fibroblasts, % GFP-positive cells imaging, 3 d; at 7.58 µM; active compounds read high; cells co-treated with 5-aza-dC sensitizer; scaled so ellipticine positive control = 100%
Summary of the method: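 Material: SV40-immortalized XiGFP fibroblast cells, line 68-5-11 | Buffer or medium: DMEM containing 5-aza-dC | Dosing: One concentration, pinned | Times: 3 d treatment, 15 min room-temperature fixation | Controls: Ellipticine 6 µM positive control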

Structure (SMILES)	activation
CC(C)C#Cc1cnc2c(c1)C(=O)N([C@@H](C)CO)C[C@@H](C)[C@H](CN(C)C(=O)CCN1CCCCC1)O2	0.409%
O=C(N[C@@H]1CC[C@H](CCn2cc(C3CC3)nn2)O[C@H]1CO)c1cccnc1	-0.107%
COc1cccc(CNC(=O)C[C@@H]2CC[C@H]3[C@@H](COc4ccc(NC(=O)c5cccs5)cc4C(=O)N3C)O2)c1	-0.028%
Cc1ccccc1-c1ccc([C@H]2[C@@H](CO)N3C(=O)CN(C(=O)c4cccnc4)C[C@@H]23)cc1	0.209%
COc1ccccc1NC(=O)N1CC(=O)N2[C@H](CO)[C@@H](c3ccc(C#Cc4ccc(F)cc4)cc3)[C@H]2C1	-0.0395%
CS(=O)(=O)N1[C@H](C#N)[C@H](c2ccccc2-c2ccc(F)cc2)[C@@H]1CO	0.0935%
COc1ccc(N2C(=O)C3CCCN3C2c2cccs2)cc1 (stereo unspecified)	-0.124%
C[C@@H](NC(=O)C[C@H]1C[C@@H]2c3cc(NC(=O)Nc4ccccc4F)ccc3O[C@@H]2[C@H](CO)O1)c1ccccc1	0.315%
C[C@H]1CN([C@@H](C)CO)C(=O)c2cccc(NC(=O)CCCCCC(=O)Nc3ccccc3N)c2O[C@@H]1CN(C)C(=O)NC1CCCCC1	-1.38%
CCCN(C)C[C@@H]1Oc2ncc(C#Cc3ccccc3)cc2C(=O)N([C@H](C)CO)C[C@@H]1C	-0.009%
CCN1/C(=C\c2ccc3ccccc3[n+]2CC)Sc2cc(C)ccc21	415% (active)
CC(C)(C)n1nc2c(c1NC(=O)c1cc3ccccc3o1)CSC2	0%
C[C@H]1CN([C@@H](C)CO)C(=O)c2cc(C3=CCCC3)cnc2O[C@H]1CN(C)Cc1ccccc1C(=O)O	-0.072%
O=C(C[C@@H]1C=C[C@H](NC(=O)C2CCC2)[C@@H](CO)O1)NCC1CC1	0.225%
CO[C@@H]1CN(C)C(=O)c2cc(NC(=O)C3CCCC3)ccc2OC[C@@H](C)N(C(=O)Nc2ccc(C(F)(F)F)cc2)C[C@H]1C	0.0025%
CO[C@@H]1CN(C)C(=O)c2ccc(NC(=O)C3CC3)cc2OC[C@H](C)N(C(=O)c2ccccc2)C[C@@H]1C	0.643%
O=C(c1ccncc1)N1C[C@H]2[C@@H](c3ccccc31)[C@H](CO)N2C(=O)Nc1ccc(F)cc1	0.255%
CO[C@H]1CN(C)C(=O)c2cc(NC(=O)C3CC3)ccc2OC[C@@H](C)NC[C@H]1C	0.168%
C[C@H]1CN([C@@H](C)CO)C(=O)c2cccc(NS(=O)(=O)c3ccc(F)cc3)c2O[C@@H]1CN(C)C	-0.0195%
C/C=C/c1ccc([C@H]2[C@@H](CO)N3CCCCN(C(=O)c4ccc(F)cc4)C[C@@H]23)cc1	0.11%
CCS(=O)(=O)N1[C@H](CO)[C@@H](c2ccccc2)C12CN(C(=O)c1ccccc1F)C2	0.139%

Structure (SMILES)	activation
O=C(C[C@@H]1CC[C@H](NS(=O)(=O)c2ccc(F)cc2)[C@@H](CO)O1)NCc1ccccc1F	-0.283%
C[C@H](CO)N1C[C@H](C)[C@H](CN(C)C(=O)c2ccncc2)Oc2cc(C#CC3(O)CCCC3)ccc2S1(=O)=O	0.469%
COc1ccc(S(=O)(=O)Nc2cccc3c2O[C@H](CN(C)C(=O)Nc2cccc4ccccc24)[C@H](C)CN([C@@H](C)CO)C3=O)cc1	-0.983%
C[C@@H]1CN([C@H](C)CO)C(=O)Cc2cc(NC(=O)Nc3ccc4c(c3)OCO4)ccc2O[C@@H]1CN(C)C(=O)Nc1ccccc1	-0.384%
CC(C)NC(=O)N(C)C[C@@H]1Oc2ncc(C#CC3CC3)cc2C(=O)N([C@@H](C)CO)C[C@H]1C	-0.634%
C[C@H](O)C#Cc1cnc2c(c1)C(=O)N([C@@H](C)CO)C[C@H](C)[C@@H](CN(C)C(=O)c1ccccc1)O2	-0.975%
COCC#Cc1ccc([C@@H]2[C@@H](CO)N3C(=O)CN(C(=O)Nc4cc(F)ccc4F)C[C@@H]23)cc1	0.227%
O=C(C[C@@H]1CC[C@@H](NS(=O)(=O)c2ccc(F)cc2)[C@H](CO)O1)NCc1ccc(Cl)c(Cl)c1	0.0265%
CCS(=O)(=O)N1CC2(CN(C(=O)c3ccc(F)cc3)[C@@H](CO)c3c2c2ccc(OC)cc2n3C)C1	0.267%
COc1ccc(NC(=O)Nc2ccc3c(c2)CC(=O)N([C@@H](C)CO)C[C@@H](C)[C@H](CN(C)C(=O)NC2CCCCC2)O3)cc1	-0.248%
C[C@H]1CCCCO[C@@H](CN(C)C(=O)Nc2ccccc2)[C@@H](C)CN([C@@H](C)CO)C(=O)c2cc(NC(=O)CCC(F)(F)F)ccc2O1	0.045%
O=C1C(Cl)=C(Oc2ccccc2)C(=O)c2ccccc21	19.2% (active)
Cc1ccc(S(=O)(=O)N2C[C@H](O)COC[C@@H]3O[C@H](CC(=O)N[C@H]4CCN(Cc5ccccc5)C4)CC[C@H]32)cc1	0.108%
CC(C)NC(=O)N1[C@H](C#N)[C@@H](c2ccc(-c3ccc(F)cc3)cc2)[C@H]1CO	0.054%
COc1ccccc1-c1ccc([C@H]2[C@@H](CO)N(CC3CC3)C23CN(S(C)(=O)=O)C3)cc1	0.04%
CCCC(=O)Nc1ccc2c(c1)OC[C@H](C)N(CCc1ccccc1)C[C@H](C)[C@@H](OC)CN(C)C2=O	-0.359%
CNc1ccc([N+](=O)[O-])cc1C(=O)O	34.2% (active)
CN1C(=O)c2cc(NC(=O)c3ccc(Cl)cc3)ccc2OC[C@H]2O[C@H](CC(=O)O)CC[C@H]21	0.521%
COc1ccc(S(=O)(=O)N(C)C[C@@H]2Oc3ccc(NC(=O)CCN4CCOCC4)cc3CC(=O)N([C@@H](C)CO)C[C@@H]2C)cc1	-1.18%
CO[C@@H]1CN(C)C(=O)c2cc(NC(=O)Nc3ccccc3F)ccc2OC[C@H](C)NC[C@H]1C	-0.018%
N#CC1(Nc2ccc3c4c(cccc24)CC3)CCCCC1	40% (active)
